Measured values published in article PMC6146057 (ACS chemical neuroscience, 2018).
Substitutions are numbered along the chain they refer to. Where two headings read alike, the source gives them in different places.

Experiments:
M1 [1] = biological target: T1, M1 (Homo sapiens, UniProt P11229); test: M1 PAM potency at increasing ACh concentration; assay type: cell-based; conditions: read-out: M1 PAM potency
T1 sequence (P11229 1-460): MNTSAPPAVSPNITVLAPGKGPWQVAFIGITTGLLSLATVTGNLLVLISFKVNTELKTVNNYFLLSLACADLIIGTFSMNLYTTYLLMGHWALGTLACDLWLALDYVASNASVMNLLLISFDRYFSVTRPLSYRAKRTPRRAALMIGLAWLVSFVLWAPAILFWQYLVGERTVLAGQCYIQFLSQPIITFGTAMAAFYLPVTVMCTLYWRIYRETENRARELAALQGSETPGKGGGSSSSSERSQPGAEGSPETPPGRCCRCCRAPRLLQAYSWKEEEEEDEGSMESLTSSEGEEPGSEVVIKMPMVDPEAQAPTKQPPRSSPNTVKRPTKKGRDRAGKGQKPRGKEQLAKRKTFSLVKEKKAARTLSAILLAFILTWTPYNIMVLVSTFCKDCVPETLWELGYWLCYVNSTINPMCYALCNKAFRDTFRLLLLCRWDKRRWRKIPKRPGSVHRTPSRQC

rat M1 = biological target: T2, rat M1 (Rattus norvegicus, UniProt P08482); conditions: reported M1 PAMs with adverse effect liability; cited from earlier work
T2 sequence (P08482 1-460): T1 sequence (P11229 1-460) with A5V, T254S, P309S, R320K, A337G, I413V

mice = conditions: cited from earlier work
[2] = test system: layer V medial prefrontal cortex fEPSPs; conditions: cited from earlier work
M1 [3] = biological target: T1, M1; conditions: cited from earlier work
[4] = test system: layer V medial prefrontal cortex fEPSPs; test: Extracellular field electrophysiology in layer V prelimbic mPFC slices; set-up: species or system mouse
Outline: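 Coronal prelimbic slices (400 μm) recovered in NMDG-HEPES solution (pH 7.3) for 8–10 min at 32 °C, then were perfused with ACSF at 2 mL/min and 30–32 °C. Layer V fEPSPs were evoked from layers II–III (200 μs, 0.05 Hz) or optically in ChR2-injected mice. Compound alone was bath-applied for 20 min. Alternatively, 10 μM compound was applied for 10 min, then with 3 μM OxoM for 10 min. Slope was measured 46–50 min after washout.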

rats [5] = conditions: cited from earlier work
rats [6] = test: Contextual fear conditioning, risperidone-induced deficit; assay type: in vivo, rat; conditions: 3 mg/kg i.p. alone

For `Cc1cc2c(cc1Cc1ccc(-c3cocn3)cc1)C(=O)N([C@H]1CCOC[C@@H]1O)C2` [PF-06827443], the EC50 (M1 [1]; ACh concentration increased to EC70) is listed as 0.007 ± 0.001 µM, the EC50 (M1 [1]; very low level of ACh (~EC9)) is listed as 0.04 ± 0.006 µM and the “Displacement of [3H]-NMS” value (rat M1) is listed as “weak to significant displacement”. For the same compound, the Seizures in mice (mice; mice) was “induced seizures in mice” and the “Agonist activity in the mouse PFC” value [2] was “have agonist activity”.
For `Cn1cc(-c2ccc(CN3Cc4ncccc4C3=O)c(F)c2)cn1` [VU0453595], the “potency at M1” value (M1 [3]) is listed as “low micromolar range”.
For `Cn1cc(-c2ccc(Cn3cc(C(=O)N[C@H]4CCCC[C@@H]4O)c4c(F)cc(F)cc43)cn2)cn1` [VU6004256], the “Behavioral convulsions and cholinergic AEs” value (mice; rodents) is given as “devoid of behavioral convulsions and cholinergic AEs”.
In the case of `C[N+](C)(C)CCOC(N)=O` [carbachol, reference compound], the “LTD of layer V fEPSPs, agonist alone” value ([4]; 10 μM, electrically evoked) is reported as “does not induce a significant long-term depression”.
In the case of `COc1ccc(Cn2cc(C(=O)O)c(=O)c3ccccc32)cc1` [compound 1], the “Displacement of [3H]-NMS” value (rat M1) is given as “weak to significant displacement”.
For `Cc1ccc(Cc2cc3c(=O)n([C@H]4CCCC[C@@H]4O)cnc3c3ccccc23)cn1` [compound 2], the “Displacement of [3H]-NMS” value (rat M1) is listed as “weak to significant displacement”, the “Behavioral convulsions, Racine scale” value (mice; mice, develop rapidly and lasted 3 h) is listed as 4/5 and the “Agonist activity in the mouse PFC” value [2] is listed as “have agonist activity”. The “Efficacy in rat novel object recognition (NOR) model” value (rats [5]) was “failed to show efficacy”.
For `C[N+](C)(C)CC#CCN1CCCC1=O` [oxotremorine-M, reference compound], the “LTD of layer V fEPSPs, agonist alone” value ([4]; 3 μM, optical stimulation of ventral hippocampal afferents) was “does not induce a significant LTD”.
For `Cc1nc2n(c(=O)c1CCN1CCC(c3noc4cc(F)ccc34)CC1)CCCC2` [risperidone, reference compound], the “Effect on acquisition of contextual fear conditioning” value (rats [6]) was “deficits in acquisition of contextual fear conditioning”.
